Sampled rows, rich in hits. Any-hit rate of the full collection: about 1.5%.
Cneo AK release: Cryptococcus neoformans lysis via adenylate kinase release; C. neoformans lysis, adenylate kinase release luminescence, 4 h; normalised: neutral wells 0, clomiphene wells 100; lysis activity, % at 15 µM; 360,000 compounds, 0.2% hits;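 active = mean lysis activity across replicates of at least 80%, whatever share of replicates individually reach that level; inactive = mean lysis activity below 80%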
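Material: C. neoformans cells | Amount: Yeast cell density of 5 × 10^6 cells/mL | Medium: Fresh YPD growth medium | Dosing: Single dose | Times: Static 4 h at 37 °C with compound, 1 h detection | Detection: AK luminescence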
C2C12 statin: suppressors of simvastatin-induced myotoxicity in C2C12 myotubes | ATP luminescence, 48 h; scaled: DMSO 0, geranylgeraniol control 100 | rescue of ATP level, % at 7.49 µM | 330,000 compounds, 0.78% hits;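 active = mean ATP rescue above about 67%, or every replicate alone reaching that limit, limit read from the data, passing the limit was not always enough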;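 also: myotubes were challenged with 10 µM simvastatin during compound exposure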
Mot1-301 SUMO: blocks SUMOylation pathway, rescuing yeast Mot1-301 growth. S. cerevisiae Mot1-301 growth rescue, ATP luminescence, 38.5C; percent above DMSO median, 100 means doubled. growth rescue, % at 18.8 µM. 320,000 compounds, 1% hits. AID 2716;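 active = every valid replicate shows activation above 250% relative to neutral control wells; inactive = the rest, any valid replicate at or below 250%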;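 also: OY570 slx delta 5 strain wells were the positive control but not used for scaling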
* = called active by the depositor; nt = no result shown.

SMILES	Cneo AK release	C2C12 statin	Mot1-301 SUMO
COc1ccc(S(=O)(=O)N2CCN(c3ccccc3OC)CC2)cc1	-2	-5	-14
Cc1cc(NC(=O)CSc2nc3ccsc3c(=O)n2CCCC(=O)NCCc2ccccc2)no1	nt	nt	771*
C[C@@H]1CCCCO[C@@H](CN(C)C(=O)Nc2ccc3c(c2)OCO3)[C@@H](C)CN([C@H](C)CO)C(=O)c2cc(NC(=O)NC3CCCCC3)ccc2O1	44	nt	nt
C[C@@H]1CCCCO[C@@H](CN(C)C(=O)Nc2ccc(F)cc2)[C@H](C)CN([C@@H](C)CO)C(=O)c2cc(NC(=O)c3ccncc3)ccc2O1	-1	nt	nt
C[C@H](CO)N1C[C@H](C)[C@@H](CN(C)C(=O)Nc2ccc3c(c2)OCO3)OCCCC[C@H](C)Oc2ccc(NC(=O)CCC(F)(F)F)cc2C1=O	-1	nt	nt
C[C@H](CO)N1C[C@H](C)[C@@H](CN(C)C(=O)Nc2cc(F)ccc2F)Oc2cc(/C=C/c3ccccc3)ccc2S1(=O)=O	-13	-58	nt
C[C@@H]1CN([C@@H](C)CO)C(=O)c2cc(C#Cc3ccncc3)cnc2O[C@H]1CN(C)C(=O)c1ccccc1F	-3	2	nt
Cc1noc(C)c1S(=O)(=O)N(C)C[C@H]1OCCCC[C@@H](C)Oc2ccc(NS(=O)(=O)c3cccs3)cc2C(=O)N([C@@H](C)CO)C[C@@H]1C	-5	nt	nt
CCCNC(=O)C[C@@H]1C[C@H]2c3cc(NC(=O)Nc4ccccc4)ccc3O[C@H]2[C@@H](CO)O1	4	4	nt
O=C(O)c1ccccc1NS(=O)(=O)c1ccc2ccccc2c1	-1	3	60
COc1cc(/C=C/C(=O)/C=C(O)/C=C/c2ccc(O)c(OC)c2)ccc1O	0	140*	16
CCOc1ccccc1Nc1nnc(SCC(=O)Nc2cccc(S(=O)(=O)NC3=NCCCCC3)c2)s1	1	4	677*
O=C(C[C@@H]1CC[C@@H]2[C@H](COC[C@@H](O)CN2Cc2cc(F)ccc2F)O1)NCc1ccc(Oc2ccccc2)cc1	-1	-28	nt
COC(=O)c1cc(=O)n(CCc2ccccc2F)c(=Nc2ccc(F)c(Cl)c2)s1	0	110*	-3
C[C@@H]1CN([C@H](C)CO)C(=O)c2cc(NC(=O)Cn3cnnn3)ccc2O[C@@H]1CN(C)S(=O)(=O)c1ccc(Cl)cc1	nt	-17	nt
O=C(COc1ccc2cc(-c3ccccc3)c(=O)oc2c1)NCC1CCC(C(=O)O)CC1 (centres undefined)	-4	5	988*
CN1CCN(C(=S)Nc2cccc(S(=O)(=O)N(C)C)c2)CC1	nt	nt	30
CN(C)CCCNC(=O)[C@@H]1[C@@H](CO)[C@@H]2Cn3c(ccc(-c4ccccc4)c3=O)[C@H]1N2C(=O)CC1CC1	-2	-12	nt
FC(F)(F)c1nnc(-c2ccccc2)nc1N1CCOCC1	2	7	9
O=C(COc1nc2ccccc2nc1N1CCOCC1)Nc1ccc(S(=O)(=O)N2CCCC2)cc1	1	nt	-4
CCCCCC(=O)NCC(C)NC(=O)CCCCC (centres undefined)	nt	nt	486*
C[C@H]1CN([C@@H](C)CO)C(=O)Cc2cc(NC(=O)Cc3cn(C)c4ccccc34)ccc2O[C@@H]1CN(C)S(=O)(=O)c1cccs1	-1	-6	nt
COc1ccc(C2NC(C(=O)O)Cc3c2[nH]c2ccccc32)cc1OC (centres undefined)	-1	116*	37
C[C@@H]1CN([C@H](C)CO)C(=O)c2cccc(N(C)C)c2O[C@H]1CN(C)C(=O)Nc1ccc(C(F)(F)F)cc1	0	-26	nt
COc1ccc(CC(=O)N2CCc3cc(OC)c(OC)cc3C2)cc1	0	13	-4
SMILES	Cneo AK release	C2C12 statin	Mot1-301 SUMO
COc1ccccc1C(=O)NCC(=O)OCC(=O)c1cccc2ccccc12	-2	-2	321*
C[C@H]1CCCCO[C@@H](CN(C)C(=O)Nc2ccc(C(F)(F)F)cc2)[C@@H](C)CN([C@@H](C)CO)C(=O)c2cc(NC(=O)Nc3ccc(C(F)(F)F)cc3)ccc2O1	2	nt	nt
CNC[C@H]1Oc2ncc(-c3ccc(OC)cc3)cc2C(=O)N([C@@H](C)CO)C[C@@H]1C	nt	1	nt
Cc1cc(C)n(C(=O)CCC2COc3ccccc3O2)n1 (centres undefined)	3	nt	3
O=C(C[C@H]1C=C[C@H](NC(=O)Nc2ccc(F)cc2)[C@@H](CO)O1)NCCN1CCCC1	5	-6	nt
Cc1ccc(NC(=O)COC(=O)c2nn(-c3ccc(Cl)cc3)cc2O)cc1	0	-6	20
O=C(NC1CCCC1)N1CCCCN2[C@H](CO)[C@@H](c3ccc(-c4cncnc4)cc3)[C@@H]2C1	-3	nt	nt
COC(=O)C[C@@H]1C[C@@H]2c3cc(NS(=O)(=O)c4cccc(OC)c4)ccc3O[C@@H]2[C@@H](CO)O1	6	-11	nt
CC(C)CC#Cc1cnc2c(c1)C(=O)N([C@H](C)CO)C[C@@H](C)[C@@H](CN(C)Cc1ccccc1C(=O)O)O2	-14	-3	nt
COCc1c(C(=O)OC)nnn1-c1ccccc1	-3	130*	-34
CCCN1C[C@@H](C)[C@H](OC)CN(C)C(=O)c2cc(NC(=O)Nc3ccccc3F)ccc2OC[C@H]1C	2	-20	nt
COc1ccc(S(=O)(=O)Nc2ccc3c(c2)C(=O)N([C@@H](C)CO)C[C@H](C)[C@@H](CN(C)C)OCCCC[C@H](C)O3)cc1	91*	nt	nt
Cn1c(=O)c(=O)n(C)c2cc(N3CCOCC3)c(NS(=O)(=O)c3ccc([N+](=O)[O-])cc3)cc21	-5	109*	1
CO[C@H]1CC[C@@H]2CCN(C)C(=O)[C@@H](C)[C@@H](OC)CN(C)C(=O)c3cccc(C#N)c3OC[C@@H]1O2	10	-1	nt
C[C@@H]1CN([C@@H](C)CO)C(=O)c2cc(NS(=O)(=O)c3ccc(F)cc3)ccc2O[C@H]1CN(C)C(=O)Nc1ccc(F)cc1	1	-18	nt
O=C(NCc1nc2ncc(Br)cc2[nH]1)c1ccccc1	0	4	0
CC(C)C(=O)Nc1ccc(-c2nc3ncccc3o2)cc1	3	-8	-8
C[C@@H]1CN([C@H](C)CO)C(=O)c2cc(NC(=O)Nc3cccc4ccccc34)ccc2O[C@H]1CN(C)C(=O)Nc1ccc(C(F)(F)F)cc1	103*	13	nt
COc1ccc(CNC(=O)CN(Cc2ccco2)C(=O)CNS(=O)(=O)c2ccccc2)cc1	1	-6	559
COc1ccccc1CNC(=O)CSc1ccc(-c2ccccn2)nn1	nt	nt	343*
CCCn1c(C2CCCN2c2nc(C)cs2)nc2cc(Cl)c(Cl)cc21 (centres undefined)	1	6	-9
O=C(COC(=O)C1=COCCO1)Nc1ccccc1	nt	nt	-4
CN(C)C(=O)c1ccc(-c2ccc3c(c2)[C@H]2[C@H](CCN2C(=O)C2CCOCC2)[C@@H](CO)N3C)cc1	5	-3	nt
CCC1(C)Cc2c(sc3nc(NN)n(C)c(=O)c23)CO1 (centres undefined)	3	144*	126
CCC(C)(C)C1CCC2(CC1)NC(=S)N(c1ccccc1)N2 (centres undefined)	nt	2	214
CO[C@@H]1CN(C)C(=O)c2cc(NC(=O)C3CC3)ccc2OC[C@H](C)N(Cc2cccnc2)C[C@H]1C	1	-2	nt
Cc1c(Cl)cccc1NC(=S)N=Nc1c(O)n(CN2CCOCC2)c2ccccc12	nt	nt	365*
C[C@H]1CN([C@@H](C)CO)C(=O)Cc2cc(NC(=O)Nc3ccc4c(c3)OCO4)ccc2O[C@@H]1CN(C)Cc1ccc(-c2ccccc2)cc1	-1	76*	nt
O=C(Nc1ccc(S(=O)(=O)Nc2ccccn2)cc1)c1cccc(Br)c1	-1	-2	-22
CO[C@@H]1CN(C)C(=O)c2ccc(NC(=O)Nc3ccccc3)cc2OC[C@H](C)N(C(C)=O)C[C@H]1C	119*	2	nt
